Laboratory results reported in ChEMBL document CHEMBL3526071, “Predicting phenolic acid absorption in Caco-2 cells: a theoretical permeability model and mechanistic study” (Drug Metab Dispos, 2012).
Blank lines part the entries; values can stand above or below the compound they belong to. Where a SMILES comes first, the peptide text is derived from it.

Tests used:
[1] = 1-Octanol-water distribution coefficient, log D of the compound at pH 7.4 by shake flask method; assay type: physicochemical
[2] = Efflux ratio of apparent permeability from basolateral to apical side over apical to basolateral side in human Caco2 cells at 500 uM after 1 hr by HPLC-DAD analysis; assay type: ADME, cell-based; conditions: Caco-2
[3] = Apparent permeability across human Caco2 cells with high TEER resistance at 500 uM after 1 hr by HPLC-DAD analysis; assay type: ADME, cell-based; conditions: Caco-2
How it was run: (§1)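 Caco-2 (passages 30–50) seeded at 6 × 10^4 cells/cm2 on 0.4-μm polycarbonate Transwell inserts and grown 21 days. Monolayer resistance varied by 15-min preincubation in HBSS pH 7.4 with 18 μM or 3.6 mM CaCl2. 500 μM compound added apically in HBSS at the same CaCl2. 1 h, 37°C, no stirring. TEER measured before and after, corrected for cell-free insert. Receiver quantified by HPLC-DAD. n = 3.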

[4] = Apparent permeability across human Caco2 cells with low TEER resistance at 500 uM after 1 hr by HPLC-DAD analysis; assay type: ADME, cell-based; conditions: Caco-2; how it was run: as §1
[5] = Apparent permeability from basolateral to apical side in human Caco2 cells at 500 uM at pH 7.4 after 1 hr by HPLC-DAD analysis; assay type: ADME, cell-based; conditions: Caco-2, pH 7.4
How it was run: (§2)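 Differentiated Caco-2 monolayers after 21+ days on Transwells, equilibrated 15 min in HBSS with 1.8 mM CaCl2, pH 7.4. 500 μM compound (from DMSO stock) in the donor, apical or basal. Both sides pH 7.4. 1 h at 37°C, 5% CO2. Receiver measured by HPLC-DAD with recovery correction. Papp calculated from receiver amount over time versus initial donor amount. Mean ± S.D., n = 3.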

[6] = Apparent permeability from apical to basolateral side in human Caco2 cells at 500 uM at pH 7.4 after 1 hr by HPLC-DAD analysis; assay type: ADME, cell-based; conditions: Caco-2, pH 7.4; how it was run: as §2
[7] = 1-Octanol-water distribution coefficient, log D of the compound at pH 7.4; assay type: physicochemical
[8] = Oral bioavailability in human; assay type: ADME, organism-based; conditions: in vivo
[9] = 1-octanol/water, read-out: logD

- logD [1]: -1.04
- efflux ratio at 1 h, 500 µM [2]: 5.4
- Papp at 1 h, 500 µM [3]: 0.05 ×10⁻⁶ cm/s
- Papp at 1 h, 500 µM [4]: 0.68 ×10⁻⁶ cm/s
- Papp B→A at 1 h, 500 µM [5]: 0.72 ×10⁻⁶ cm/s
- Papp A→B at 1 h, 500 µM [6]: 0.14 ×10⁻⁶ cm/s
Structure (SMILES): O=C(/C=C/c1ccc(O)c(O)c1)O[C@@H]1C[C@](O)(C(=O)O)C[C@@H](OC(=O)/C=C/c2ccc(O)c(O)c2)[C@H]1O

- logD [7, 9]: 2.75
Structure (SMILES): CC(C)(C)S(=O)(=O)C[C@@H](Cc1ccccc1)C(=O)N[C@@H](Cc1cnc[nH]1)C(=O)N[C@@H](CC1CCCCC1)[C@@H](O)[C@@H](O)C1CC1

- logD [1]: -1.01
- efflux ratio at 1 h, 500 µM [2]: 1.1
- Papp B→A at 1 h, 500 µM [5]: 21.7 ×10⁻⁶ cm/s
- Papp A→B at 1 h, 500 µM [6]: 19.9 ×10⁻⁶ cm/s
Structure (SMILES): COc1ccc(/C=C/C(=O)O)cc1OC

- logD [7, 9]: -1.05
Structure (SMILES): CSc1ccc2ncn(/C=C/C(=O)O)c(=O)c2c1

- logD [1]: -2.79
- efflux ratio at 1 h, 500 µM [2]: 1.1
- Papp at 1 h, 500 µM [3]: 0.31 ×10⁻⁶ cm/s
- Papp at 1 h, 500 µM [4]: 1.7 ×10⁻⁶ cm/s
- Papp B→A at 1 h, 500 µM [5]: 0.28 ×10⁻⁶ cm/s
- Papp A→B at 1 h, 500 µM [6]: 0.25 ×10⁻⁶ cm/s
Structure (SMILES): COc1cc(/C=C/C(=O)O[C@@H]2C[C@](O)(C(=O)O)C[C@@H](O)[C@H]2O)ccc1O

- logD [1]: 1.08
Structure (SMILES): C=CCc1ccccc1OCC(O)CNC(C)C (centres undefined) [ALPRENOLOL]

- bioavailability [8]: 100%
Structure (SMILES): Cc1c(N(C)C)c(=O)n(-c2ccccc2)n1C [AMINOPYRINE]

- bioavailability [8]: 100%
Structure (SMILES): CC(=O)Oc1ccccc1C(=O)O [ASPIRIN]

- Papp B→A at 1 h, 500 µM [5]: 1.7 ×10⁻⁶ cm/s
- Papp A→B at 1 h, 500 µM [6]: 1.4 ×10⁻⁶ cm/s
Structure (SMILES): O=C(O)/C=C/c1ccc(O)c(O)c1 [CAFFEIC ACID]

- logD [1]: -3.05
- Papp at 1 h, 500 µM [3]: 0.25 ×10⁻⁶ cm/s
- Papp at 1 h, 500 µM [4]: 0.77 ×10⁻⁶ cm/s
- Papp B→A at 1 h, 500 µM [5]: 0.33 ×10⁻⁶ cm/s
- Papp A→B at 1 h, 500 µM [6]: 0.38 ×10⁻⁶ cm/s
Structure (SMILES): O=C(/C=C/c1ccc(O)c(O)c1)O[C@@H]1C[C@](O)(C(=O)O)C[C@@H](O)[C@H]1O [CHLOROGENIC ACID]

Structure (SMILES): CN/C(=N/CCSCc1nc[nH]c1C)NC#N [CIMETIDINE]
- logD [7, 9]: -0.4

- logD [7, 9]: -2.83
Structure (SMILES): OC[C@H]1OC(O)[C@H](O)[C@@H](O)[C@@H]1O (some centres undefined) [DEXTROSE]

- logD [7, 9]: -2.59
Structure (SMILES): CNC[C@H](O)c1ccc(O)c(O)c1 [EPINEPHRINE]

- logD ([7]; octanol/water): 3.48
Structure (SMILES): CCOC(=O)C1=C(C)NC(C)=C(C(=O)OC)C1c1cccc(Cl)c1Cl (centres undefined) [FELODIPINE]

- logD [1]: -1.19
- efflux ratio at 1 h, 500 µM [2]: 1
- Papp at 1 h, 500 µM [3]: 10.8 ×10⁻⁶ cm/s
- Papp at 1 h, 500 µM [4]: 11.2 ×10⁻⁶ cm/s
- Papp B→A at 1 h, 500 µM [5]: 10.2 ×10⁻⁶ cm/s
- Papp A→B at 1 h, 500 µM [6]: 10 ×10⁻⁶ cm/s
Structure (SMILES): COc1cc(/C=C/C(=O)O)ccc1O [FERULATE]

Structure (SMILES): CC(C)n1c(/C=C/C(O)CC(O)CC(=O)O)c(-c2ccc(F)cc2)c2ccccc21 (centres undefined) [FLUVASTATIN]
- logD [7, 9]: 1.09

- logD [7, 9]: -3.32
Structure (SMILES): NCC(=O)N1CCC[C@H]1C(=O)O [GLYCYL PROLINE] (H-Gly-Pro-OH)

- logD [7, 9]: 2.47
Structure (SMILES): COC1=CC(=O)C[C@@H](C)[C@]12Oc1c(Cl)c(OC)cc(OC)c1C2=O [GRISEOFULVIN]

- logD [7, 9]: -0.83
Structure (SMILES): N=C(N)NCC1COc2ccccc2O1 (centres undefined) [GUANOXAN]

- logD ([7]; octanol/water): -1.22
Structure (SMILES): N[C@@H](Cc1ccc(O)c(O)c1)C(=O)O [LEVODOPA]

- bioavailability [8]: 16%
- logD [7, 9]: -3.1
Structure (SMILES): OC[C@@H](O)[C@@H](O)[C@H](O)[C@H](O)CO [MANNITOL]

- logD [1]: -0.24
Structure (SMILES): COCCc1ccc(OCC(O)CNC(C)C)cc1 (centres undefined) [METOPROLOL]

- logD ([7]; octanol/water): 3.66
Structure (SMILES): COCC(=O)O[C@]1(CCN(C)CCCc2nc3ccccc3[nH]2)CCc2cc(F)ccc2[C@@H]1C(C)C [MIBEFRADIL]

Structure (SMILES): Cc1ccnc2c1NC(=O)c1cccnc1N2C1CC1 [NEVIRAPINE]
- bioavailability [8]: > 90%
- logD [7, 9]: 1.81

- logD [7, 9]: 2.5
Structure (SMILES): O=C1NC(=O)C(c2ccccc2)(c2ccccc2)N1 [PHENYTOIN]

- logD [7, 9]: 0
Structure (SMILES): CN1C(C(=O)Nc2ccccn2)=C(O)c2ccccc2S1(=O)=O [PIROXICAM]

- logD [7, 9]: -1.4
Structure (SMILES): CC(=O)Nc1ccc(OCC(O)CNC(C)C)cc1 (centres undefined) [PRACTOLOL]

- logD [7, 9]: 0.53
Structure (SMILES): COC(=O)c1ccccc1-c1c2ccc(=N)cc-2oc2cc(N)ccc12 [RHODAMINE123]

Structure (SMILES): O=C(O)c1ccccc1O [SALICYLIC ACID]
- logD [1]: -2.34
- bioavailability [8]: 100%
- logD [7, 9]: -1.44

- bioavailability [8]: 55%
- logD [7, 9]: 1.1
Structure (SMILES): CC(C)(C)NCC(O)COc1ccc(NC(=O)NC2CCCCC2)cc1 (centres undefined) [TALINOLOL]

Structure (SMILES): CC(=O)CC(c1ccccc1)c1c(O)c2ccccc2oc1=O (centres undefined) [WARFARIN]
- logD [7, 9]: 0.9
